Activity calls are given as the source filed them. The rule behind the calls is not given here. Numbered stars: 1 amine (or outer) side, 2 acyl side, 3 side chain; on linkers, the order of the positions; unused ones are H or OH. Bridge positions count the residues as written; N and C are the ends. Square brackets hold non-standard residues; d marks the D form. Peptide text beside a SMILES is read from it. I, II: the chains in the order shown. Actinocin(1to9) = Cc1c2oc3c(C)ccc(C(=O)[*:2])c3nc-2c(C(=O)[*:1])c(N)c1=O; NMeV = CN[C@H](C(=O)O)C(C)C; Sar = CNCC(=O)O
How the values were obtained:
HT-29 [1] = assay: Antiproliferative activity against human HT-29 cells at 0.01 ug after 48 hrs by two-layer agar-diffusion method; format: functional
Summary of the method: (§1)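 Compound (0.01-10 µg) spotted on Si gel pieces, air-dried, placed face down on 1.5% Noble agar in PBS-growth medium (20:80) for 60 min diffusion. After removal, cells (2 X 10^6/ml) in 0.3% low-temperature agarose overlaid; 48 h incubation. Cytotoxic zones shown by MTT (5 mg/ml in growth medium) over agarose; absence of zone scored as not detected.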

P388 [2] = assay: Antiproliferative activity against mouse P388 cells at 0.1 ug after 48 hrs by two-layer agar-diffusion method; format: functional; details: for zone of inhibition at 0.1 µg/disc: read-out: IZ; summary of the method: as §1
P388 [3] = assay: Antiproliferative activity against mouse P388 cells at 1 ug after 48 hrs by two-layer agar-diffusion method; format: functional; details: read-out: IZ; summary of the method: as §1
P388 [4] = assay: Antiproliferative activity against mouse P388 cells at 0.01 ug after 48 hrs by two-layer agar-diffusion method; format: functional; details: for zone of inhibition at 0.01 µg/disc: read-out: IZ; summary of the method: as §1
HT-29 [5] = assay: Antiproliferative activity against human HT-29 cells at 1 ug after 48 hrs by two-layer agar-diffusion method; format: functional; details: for zone of inhibition at 1 µg/disc: read-out: IZ; summary of the method: as §1
HT-29 [6] = assay: Antiproliferative activity against human HT-29 cells at 0.1 ug after 48 hrs by two-layer agar-diffusion method; format: functional; summary of the method: as §1
HT-29 [7] = assay: Antiproliferative activity against human HT-29 cells at 10 ug after 48 hrs by two-layer agar-diffusion method; format: functional, cell-based; summary of the method: as §1
P388 [8] = assay: Antiproliferative activity against mouse P388 cells after 48 hrs by MTT assay; format: functional, cell-based; details: P388, 48 h
Summary of the method: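 Uncloned P-388 in RPMI 1640 + 10% horse serum, gentamicin 50 µg/ml; 200-µl cultures at 1 X 10' cells/ml with or without drug, 48 h exposure. MTT (5 mg/ml in medium, 75 µl) added for 90 min, formazan read at 570 nm; absorbance normalized to untreated wells; IC50 by linear regression of logit-transformed data.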

HT-29 [9] = assay: Antiproliferative activity against human HT-29 cells after 96 hrs by MTT assay; format: functional, cell-based; details: HT-29, 96 h
P388 [10] = assay: Antiproliferative activity against mouse P388 cells at 5 ug after 48 hrs by two-layer agar-diffusion method; format: functional; details: read-out: IZ; summary of the method: as §1
HT-29 [11] = assay: Antiproliferative activity against human HT-29 cells at 5 ug after 48 hrs by two-layer agar-diffusion method; format: functional; details: read-out: IZ; summary of the method: as §1

Compound | IC50 (P388 [8]) | IC50 (HT-29 [9]) | Activity (HT-29 [1]) | zone of inhibition at 0.1 µg/disc (P388 [2]) | zone of inhibition at 1 µg/disc (P388 [3]) | Activity (P388 [4]) | Activity (HT-29 [5]) | Activity (HT-29 [6]) | Activity (HT-29 [7]) | zone of inhibition at 1 µg/disc (HT-29 [5]) | zone of inhibition at 0.01 µg/disc (HT-29 [1]; read-out: IZ) | zone of inhibition at 0.01 µg/disc (P388 [4]) | zone of inhibition at 0.1 µg/disc (HT-29 [6]; read-out: IZ) | zone of inhibition at 5 µg/disc (P388 [10]) | zone of inhibition at 5 µg/disc (HT-29 [11]) | Activity (P388 [2])
COc1cc(NS(C)(=O)=O)ccc1Nc1c2ccccc2nc2ccccc12 [AMSACRINE] | 229 nM | 559 nM | inactive | 10 mm | 20 mm | inactive | inactive | inactive | inactive | – | – | – | – | – | – | –
Nc1ncn([C@@H]2O[C@H](CO)[C@@H](O)[C@H]2O)c(=O)n1 [AZACITIDINE] | 5000 nM | 3800 nM | inactive | 12.5 mm | 30 mm | inactive | – | inactive | – | 20 mm | – | – | – | – | – | –
COc1cc2c(c(OC)c1OC)-c1ccc(OC)c(=O)cc1[C@@H](NC(C)=O)CC2 [COLCHICINE] | 24 nM | – | – | 40 mm | > 40 mm | – | – | – | – | > 40 mm | 25 mm | 17.5 mm | 40 mm | – | – | –
C=C1C(=O)O[C@H]2C[C@@H]1C(OC(C)=O)C/C(C)=C/CC/C(C)=C/CC[C@@]2(C)O (stereo partly drawn) [CRASSIN ACETATE] | 1 µg/mL | 0.26 µg/mL | – | – | 9 mm | – | – | – | – | – | – | – | – | 20 mm | 17 mm | –
Nc1ccn([C@@H]2O[C@H](CO)[C@@H](O)[C@@H]2O)c(=O)n1 [CYTARABINE] | 1230 nM | 66 nM | inactive | 20 mm | > 40 mm | – | inactive | inactive | inactive | – | – | 10 mm | – | – | – | –

Further lines, with some results ahead:

IC50 (P388 [8]) | IC50 (HT-29 [9]) | Compound | Activity (HT-29 [1]) | zone of inhibition at 0.1 µg/disc (P388 [2]) | zone of inhibition at 1 µg/disc (P388 [3]) | Activity (P388 [4]) | Activity (HT-29 [5]) | Activity (HT-29 [6]) | Activity (HT-29 [7]) | zone of inhibition at 1 µg/disc (HT-29 [5]) | zone of inhibition at 0.01 µg/disc (HT-29 [1]; read-out: IZ) | zone of inhibition at 0.01 µg/disc (P388 [4]) | zone of inhibition at 0.1 µg/disc (HT-29 [6]; read-out: IZ) | zone of inhibition at 5 µg/disc (P388 [10]) | zone of inhibition at 5 µg/disc (HT-29 [11]) | Activity (P388 [2])
0.2 nM | 223 nM | Cc1c2oc3c(C)ccc(C(=O)N[C@@H]4C(=O)N[C@H](C(C)C)C(=O)N5CCC[C@H]5C(=O)N(C)CC(=O)N(C)[C@@H](C(C)C)C(=O)O[C@@H]4C)c3nc-2c(C(=O)N[C@@H]2C(=O)N[C@H](C(C)C)C(=O)N3CCC[C@H]3C(=O)N(C)CC(=O)N(C)[C@@H](C(C)C)C(=O)O[C@@H]2C)c(N)c1=O [DACTINOMYCIN] (I: T[dV]P[Sar][NMeV] / II: T[dV]P[Sar][NMeV]; ester I:1-I:C, II:1-II:C; linker I:N-II:N via Actinocin(1to9)) | inactive | – | 5 mm | inactive | inactive | inactive | inactive | – | – | – | – | – | – | inactive
28 nM | 133 nM | COc1cccc2c1C(=O)c1c(O)c3c(c(O)c1C2=O)C[C@@](O)(C(C)=O)C[C@@H]3O[C@H]1C[C@H](N)[C@H](O)[C@H](C)O1 [DAUNORUBICIN] | inactive | 12.5 mm | 20 mm | – | – | inactive | – | 5 mm | – | 10 mm | – | – | – | –
74 nM | 37 nM | COc1cccc2c1C(=O)c1c(O)c3c(c(O)c1C2=O)C[C@@](O)(C(=O)CO)C[C@@H]3O[C@H]1C[C@H](N)[C@H](O)[C@H](C)O1 [DOXORUBICIN] | inactive | 17.5 mm | 25 mm | – | – | inactive | – | 5 mm | – | 5 mm | – | – | – | –

From ChEMBL document CHEMBL1147285, “A mammalian cell agar-diffusion assay for the detection of toxic compounds” (J Nat Prod, 1989)
